Blank lines part the entries; values can stand above or below the compound they belong to. Active and inactive are the calls of the source. The calls are words filed in the database; no cut-off is given here.
Tests used:
c-Myc/Max [1] = biological target: T1, c-Myc/Max (Homo sapiens, UniProt P01106+P61244); assay: Disruption of human recombinant c-Myc-Max(S)/DNA (unknown origin) binding assessed as complex level at 100 uM by electrophoretic mobility shift assay relative to control; format: protein-complex assay
How it was run: (§1)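 Recombinant c-Myc 353–437 bHLH-ZIP with full-length Max(S), or Max(L) alone, from E. coli (His₆ removed by TEV), each 30 nM, with 30 nM HEX-labelled double-stranded oligonucleotide bearing a c-Myc site; buffer 1× PBS pH 7.3, 1 mM EDTA, 0.1% NP40, 5% glycerol, 1 mM DTT, 400 µg/mL BSA; complex level relative to DMSO control; three independent EMSAs.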

c-Myc/Max [2] = biological target: T1, c-Myc/Max; assay: Disruption of human recombinant c-Myc-Max/DNA (unknown origin) binding assessed as complex level by electrophoretic mobility shift assay relative to control; format: protein-complex assay; how it was run: as §1
[3] = Antiproliferative activity against c-Myc-overexpressing human HL60 cells after 3 days by MTT assay; format: functional, cell-based; details: HL-60, 72 h
How it was run: (§2)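 Cells at >90% viability seeded at 2×10³ cells/well in fresh growth medium with 10-point serial dilutions of compound; 3-day incubation; viability by MTT, relative to untreated cells; each point in at least triplicate; IC50 from dose–response. HO15.19-wt-Myc are myc−/− rat fibroblasts with c-Myc restored by stable retroviral transduction.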

Daudi = assay: Antiproliferative activity against c-Myc-overexpressing human Daudi cells after 3 days by MTT assay; format: functional, cell-based; details: 72 h; how it was run: as §2
[4] = biological target: Protein max (Homo sapiens) (UniProt P61244); assay: Binding affinity to human recombinant 15N labeled Max(S) homodimer assessed as chemical shift up to 100 uM by NMR spectroscopy
c-Myc/Max [5] = biological target: T1, c-Myc/Max; assay: Binding affinity to human recombinant 15N labeled c-Myc-Max(S) heterodimer assessed as chemical shift up to 100 uM by NMR spectroscopy; format: protein-complex assay
c-Myc/Max [6] = biological target: T1, c-Myc/Max; assay: Inhibition of heterodimerization of human recombinant His-tagged c-Myc-Max(S) compound treated for 20 mins with c-Myc and followed by added Max(S) at 3.1 to 50 uM after 30 mins by SPR analysis in presence of biotinylated E-box-containing oligonucleotides; format: protein-complex assay
c-Myc/Max [7] = biological target: T1, c-Myc/Max; assay: Inhibition of human recombinant His-tagged c-Myc-Max(S) heterodimer binding to DNA at 3.1 to 50 uM after 30 mins by SPR analysis in presence of biotinylated E-box-containing oligonucleotides; format: protein-complex assay
[8] = Antiproliferative activity against human INA-6 cells after 3 days by MTT assay; format: functional, cell-based; details: INA-6, 72 h; how it was run: as §2
[9] = Antiproliferative activity against human IH-1 cells after 3 days by MTT assay; format: functional, cell-based; details: IH-1, 72 h; how it was run: as §2
[10] = Antiproliferative activity against human H460 cells after 3 days by MTT assay; format: functional, cell-based; details: NCI-H460, 72 h; how it was run: as §2
HeLa = assay: Antiproliferative activity against human HeLa cells after 3 days by MTT assay; format: functional, cell-based; details: 72 h; how it was run: as §2
HEK293 = assay: Antiproliferative activity against human HEK293 cells after 3 days by MTT assay; format: functional, cell-based; details: HEK293, 72 h; how it was run: as §2
[11] = Antiproliferative activity against human JJN-3 cells after 3 days by MTT assay; format: functional, cell-based; details: JJN-3, 72 h; how it was run: as §2
[12] = Antiproliferative activity against human ANBL-6 cells after 3 days by MTT assay; format: functional, cell-based; details: ANBL-6, 72 h; how it was run: as §2
[13] = Antiproliferative activity against human KJON cells after 3 days by MTT assay; format: functional, cell-based; details: 72 h; how it was run: as §2
[14] = Antiproliferative activity against human U266 cells after 3 days by MTT assay; format: functional, cell-based; details: U-266, 72 h; how it was run: as §2
[15] = Antiproliferative activity against rat HO15.19-wt-Myc cells after 3 days by MTT assay; format: functional, cell-based; details: HO15.19, 72 h; how it was run: as §2
[16] = Cell cycle arrest in human HL60 cells assessed as accumulation at G0/G1 phase at 10 uM after 24 hrs by propidium iodide staining-based flow cytometric analysis (reference value: 31.2%); format: functional; details: HL-60
[17] = Cell cycle arrest in human HL60 cells assessed as accumulation at S phase at 10 uM after 24 hrs by propidium iodide staining-based flow cytometric analysis (reference value: 58.4%); format: functional; details: HL-60
[18] = Cell cycle arrest in human HL60 cells assessed as accumulation at G2/M phase at 10 uM after 24 hrs by propidium iodide staining-based flow cytometric analysis (reference value: 10.3%); format: functional; details: HL-60
[19] = Cell cycle arrest in human HL60 cells assessed as accumulation at G0/G1 phase at 15 uM after 24 hrs by propidium iodide staining-based flow cytometric analysis (reference value: 31.2%); format: functional; details: HL-60
[20] = Cell cycle arrest in human HL60 cells assessed as accumulation at S phase at 15 uM after 24 hrs by propidium iodide staining-based flow cytometric analysis (reference value: 58.4%); format: functional; details: HL-60
[21] = Cell cycle arrest in human HL60 cells assessed as accumulation at G2/M phase at 15 uM after 24 hrs by propidium iodide staining-based flow cytometric analysis (reference value: 10.3%); format: functional; details: HL-60
c-Myc/Max [22] = biological target: T1, c-Myc/Max; assay: Induction of dissociation of […]-Max in human HL60 cells at 10 to 30 uM after 6 hrs by Co-immunoprecipitation (Co-IP) assay; format: cell-based; details: HL-60
How it was run: (§3)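 About 5×10⁶ HL60 cells exposed 6 h to compound or DMSO; lysed in IP buffer; 300 µg cleared lysate immunoprecipitated overnight at 4 °C with anti-Max (1:200) and protein G-Sepharose; 10% SDS-PAGE, immunoblot with anti-c-Myc 9E10 (1:1000); input lysate kept for comparison.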

[23] = biological target: Myc proto-oncogene protein (Homo sapiens) (UniProt P01106); assay: Inhibition of wild type c-Myc binding site (unknown origin) expressed in human HeLa cells assessed as inhibition of luciferase after 6 hrs; format: cell-based
How it was run: (§4)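 HeLa cells stably carrying a labile luciferase under a minimal promoter with triplicated c-Myc or NF-κB sites, methotrexate-amplified; 10⁶ cells seeded, next day compound for 6 h; lysates assayed in triplicate, normalised to protein, background (mutant-site line) subtracted, expressed relative to untreated cells (100%); mean ± 1 standard error.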

[24] = biological target: Nuclear factor NF-kappa-B complex (Homo sapiens) (UniProt Q00653+P19838+Q04206); assay: Inhibition of NFkappaB binding site (unknown origin) expressed in human HeLa cells assessed as inhibition of luciferase after 6 hrs; format: cell-based; how it was run: as §4
[25] = Cell cycle arrest in human HL60 cells assessed as accumulation at G0/G1 phase at 20 uM after 24 hrs by propidium iodide staining-based flow cytometric analysis (reference value: 39%); format: functional; details: HL-60
[26] = Cell cycle arrest in human HL60 cells assessed as accumulation at S phase at 20 uM after 24 hrs by propidium iodide staining-based flow cytometric analysis (reference value: 49%); format: functional; details: HL-60
[27] = Cell cycle arrest in human HL60 cells assessed as accumulation at G2/M phase at 20 uM after 24 hrs by propidium iodide staining-based flow cytometric analysis (reference value: 11.2%); format: functional; details: HL-60
[28] = Cell cycle arrest in human HL60 cells assessed as accumulation at G0/G1 phase at 40 uM after 24 hrs by propidium iodide staining-based flow cytometric analysis (reference value: 39%); format: functional; details: HL-60
[29] = Cell cycle arrest in human HL60 cells assessed as accumulation at S phase at 40 uM after 24 hrs by propidium iodide staining-based flow cytometric analysis (reference value: 49%); format: functional; details: HL-60
[30] = Cell cycle arrest in human HL60 cells assessed as accumulation at G2/M phase at 40 uM after 24 hrs by propidium iodide staining-based flow cytometric analysis (reference value: 11.2%); format: functional; details: HL-60
c-Myc/Max [31] = biological target: T1, c-Myc/Max; assay: Induction of dissociation of […]-Max in human HL60 cells at 40 to 72 uM after 6 hrs by Co-immunoprecipitation (Co-IP) assay; format: cell-based; details: HL-60; how it was run: as §3
NCI-H460 = assay: Induction of neutral lipid accumulation in human H460 cells assessed as ratio of mean florescent intensity of compound treated to control cells at 40 uM after 48 hrs by flow cytometry; format: functional
How it was run: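 Sub-confluent H460 cells given compound 48 h; trypsinised, washed, stained 30 min at ambient temperature with BODIPY […]/503 (stock 50 µg/ml, 0.9 ml added to 0.1 ml cells); flow cytometry of ≥10⁴ events; mean fluorescence of treated over untreated cells; biological triplicates, ± one standard error.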

c-Myc/Max [32] = biological target: T1, c-Myc/Max; details: 6.3 to 50 uM
c-Myc/Max [33] = biological target: T1, c-Myc/Max; details: 6.3 to 50 uM; remark: listed apart in the source

T1 sequence (P01106 whole entry): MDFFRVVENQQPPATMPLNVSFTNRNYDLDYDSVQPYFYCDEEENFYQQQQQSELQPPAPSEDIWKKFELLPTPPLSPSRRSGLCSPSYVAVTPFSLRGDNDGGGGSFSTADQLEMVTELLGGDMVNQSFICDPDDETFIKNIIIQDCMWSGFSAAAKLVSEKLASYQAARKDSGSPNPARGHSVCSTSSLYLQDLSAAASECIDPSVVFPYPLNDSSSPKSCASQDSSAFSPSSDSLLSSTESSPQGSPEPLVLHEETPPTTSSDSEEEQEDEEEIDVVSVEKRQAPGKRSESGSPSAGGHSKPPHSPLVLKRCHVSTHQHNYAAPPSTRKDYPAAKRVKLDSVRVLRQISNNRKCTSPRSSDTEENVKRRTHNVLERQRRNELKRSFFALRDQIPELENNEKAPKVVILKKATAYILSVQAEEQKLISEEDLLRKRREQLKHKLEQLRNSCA
T1 sequence (P61244 whole entry): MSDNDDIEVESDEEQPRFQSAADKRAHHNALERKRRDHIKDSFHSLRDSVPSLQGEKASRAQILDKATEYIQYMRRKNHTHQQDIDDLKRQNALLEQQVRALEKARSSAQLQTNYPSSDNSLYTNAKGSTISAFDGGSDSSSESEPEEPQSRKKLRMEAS
Sequence of Protein max (Homo sapiens) (P61244 whole entry): as above
Sequence of Nuclear factor NF-kappa-B complex (Homo sapiens) (P19838 whole entry, looked up): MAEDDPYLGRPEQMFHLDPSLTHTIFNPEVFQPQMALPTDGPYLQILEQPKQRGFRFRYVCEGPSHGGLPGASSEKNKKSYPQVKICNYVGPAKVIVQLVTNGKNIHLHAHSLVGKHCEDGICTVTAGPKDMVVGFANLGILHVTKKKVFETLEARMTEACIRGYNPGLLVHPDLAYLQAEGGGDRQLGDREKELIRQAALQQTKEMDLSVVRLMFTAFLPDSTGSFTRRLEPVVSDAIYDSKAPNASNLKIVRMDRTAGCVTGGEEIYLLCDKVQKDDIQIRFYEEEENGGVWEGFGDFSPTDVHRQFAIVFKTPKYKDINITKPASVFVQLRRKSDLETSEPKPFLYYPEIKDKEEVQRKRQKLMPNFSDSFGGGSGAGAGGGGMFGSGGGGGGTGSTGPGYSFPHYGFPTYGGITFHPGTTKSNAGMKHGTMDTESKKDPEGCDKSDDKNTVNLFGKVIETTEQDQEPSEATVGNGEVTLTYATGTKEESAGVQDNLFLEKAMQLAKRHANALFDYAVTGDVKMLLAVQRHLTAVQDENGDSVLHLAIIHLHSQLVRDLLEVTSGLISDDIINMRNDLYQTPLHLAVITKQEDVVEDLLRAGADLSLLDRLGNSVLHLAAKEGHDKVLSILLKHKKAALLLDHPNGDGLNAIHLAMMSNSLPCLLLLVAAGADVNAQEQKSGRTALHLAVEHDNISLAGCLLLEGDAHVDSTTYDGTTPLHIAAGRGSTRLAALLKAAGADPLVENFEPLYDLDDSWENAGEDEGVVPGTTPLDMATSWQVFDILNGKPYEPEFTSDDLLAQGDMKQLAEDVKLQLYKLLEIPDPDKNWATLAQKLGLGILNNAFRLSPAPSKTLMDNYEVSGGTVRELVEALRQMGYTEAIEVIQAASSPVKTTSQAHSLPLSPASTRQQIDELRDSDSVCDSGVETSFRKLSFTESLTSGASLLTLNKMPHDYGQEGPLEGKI
Sequence of Nuclear factor NF-kappa-B complex (Homo sapiens) (Q00653 whole entry, looked up): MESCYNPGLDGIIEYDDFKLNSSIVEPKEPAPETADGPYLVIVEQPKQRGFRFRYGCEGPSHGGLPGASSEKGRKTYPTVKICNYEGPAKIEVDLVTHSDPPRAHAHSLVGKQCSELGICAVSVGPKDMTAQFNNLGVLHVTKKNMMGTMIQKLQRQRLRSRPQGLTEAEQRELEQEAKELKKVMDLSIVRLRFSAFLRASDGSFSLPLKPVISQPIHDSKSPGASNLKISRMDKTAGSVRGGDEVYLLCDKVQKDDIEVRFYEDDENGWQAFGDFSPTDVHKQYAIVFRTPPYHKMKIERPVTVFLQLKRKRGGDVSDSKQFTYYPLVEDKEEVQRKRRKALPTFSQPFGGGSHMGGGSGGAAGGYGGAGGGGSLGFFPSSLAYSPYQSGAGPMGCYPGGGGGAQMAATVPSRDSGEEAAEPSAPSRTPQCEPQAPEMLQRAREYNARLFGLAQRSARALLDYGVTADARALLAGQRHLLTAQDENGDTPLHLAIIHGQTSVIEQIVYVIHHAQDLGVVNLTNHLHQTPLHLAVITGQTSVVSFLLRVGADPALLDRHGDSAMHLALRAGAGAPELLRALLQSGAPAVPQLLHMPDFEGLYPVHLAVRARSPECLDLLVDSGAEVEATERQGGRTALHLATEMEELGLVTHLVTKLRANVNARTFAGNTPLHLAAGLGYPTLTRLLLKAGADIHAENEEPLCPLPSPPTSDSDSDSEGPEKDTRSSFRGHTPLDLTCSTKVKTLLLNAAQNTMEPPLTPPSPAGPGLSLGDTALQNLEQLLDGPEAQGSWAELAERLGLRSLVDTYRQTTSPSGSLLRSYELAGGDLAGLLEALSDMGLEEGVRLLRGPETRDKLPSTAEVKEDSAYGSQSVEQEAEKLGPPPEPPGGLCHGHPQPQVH
Sequence of Nuclear factor NF-kappa-B complex (Homo sapiens) (Q04206 whole entry, looked up): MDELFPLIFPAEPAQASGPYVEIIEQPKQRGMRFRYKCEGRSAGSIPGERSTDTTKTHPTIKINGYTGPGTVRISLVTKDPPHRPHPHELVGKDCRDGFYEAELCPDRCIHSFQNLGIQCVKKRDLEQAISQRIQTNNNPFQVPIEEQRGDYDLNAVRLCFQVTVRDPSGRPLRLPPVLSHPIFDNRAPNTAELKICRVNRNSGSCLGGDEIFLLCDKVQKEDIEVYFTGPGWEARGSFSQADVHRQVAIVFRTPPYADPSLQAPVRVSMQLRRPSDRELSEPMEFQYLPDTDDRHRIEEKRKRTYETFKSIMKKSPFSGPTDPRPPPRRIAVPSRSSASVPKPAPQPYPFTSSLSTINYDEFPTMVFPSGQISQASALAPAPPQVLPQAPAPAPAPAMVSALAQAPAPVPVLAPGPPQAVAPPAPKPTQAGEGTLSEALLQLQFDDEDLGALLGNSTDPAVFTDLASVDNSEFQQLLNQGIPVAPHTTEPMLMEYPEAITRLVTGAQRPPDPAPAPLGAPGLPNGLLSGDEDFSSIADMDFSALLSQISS
Sequence of Myc proto-oncogene protein (Homo sapiens) (P01106 whole entry): as the sequence (P01106 whole entry) above

SMILES: CC(C)COc1cc(C(=O)O)ccc1NC(=O)c1ccc([N+](=O)[O-])c(OCc2cccc3ccccc23)c1
Activity (c-Myc/Max [1]): 0%
IC50 (c-Myc/Max [2]): 11.6 µM
Activity [4]: inactive
Kd (c-Myc/Max [5]): 13 µM
inhibition (c-Myc/Max [6]): Active
inhibition (c-Myc/Max [7]): Active
IC50 (Daudi): 9.5 µM
IC50 [8]: 18.1 µM
IC50 [9]: 20.6 µM
IC50 [10]: 15.9 µM
IC50 (HeLa): 10.8 µM
IC50 (HEK293): 10.4 µM
IC50 [11]: 15.7 µM
IC50 [12]: 35.6 µM
IC50 [13]: 23 µM
IC50 [14]: 46 µM
IC50 [15]: 14.1 µM
Activity [16]: 51.4%
Activity [17]: 47.9%
Activity [18]: 0.77%
Activity [19]: 71%
Activity [20]: 23.3%
Activity [21]: 5.64%
Activity (c-Myc/Max [22]): inactive
inhibition [23]: Dose-dependent effect
inhibition [24]: inactive

SMILES: CCc1ccc(/C=C2\SC(=S)NC2=O)cc1
Activity [25]: 48%
Activity [26]: 42%
Activity [27]: 10%
Activity [28]: 59.3%
Activity [29]: 35%
Activity [30]: 5.6%
Activity (c-Myc/Max [31]): inactive

SMILES: CCOC(=O)C(=O)Nc1ccc(C(=O)Nc2ccc(C(=O)O)cc2OCC(C)C)cc1OCC(C)C
Activity (c-Myc/Max [1]): 0%
IC50 (c-Myc/Max [2]): 5.6 µM
IC50 [3]: > 50 µM
IC50 (Daudi): > 50 µM

SMILES: O=[N+]([O-])c1ccc(Nc2ccccc2-c2ccccc2)c2nonc12
Ratio (NCI-H460): 1.4
inhibition (c-Myc/Max [32]): Active
inhibition (c-Myc/Max [33]): Active

Further lines, with some results ahead:

Activity (c-Myc/Max [1]): 0%
IC50 (c-Myc/Max [2]): 20.2 µM
IC50 (Daudi): 22.9 µM
SMILES: CC(C)COc1cc(C(=O)O)ccc1NC(=O)c1ccc([N+](=O)[O-])c(OCC(C)C)c1
IC50 [3]: 39.9 µM

Activity (c-Myc/Max [1]): 0%
IC50 (c-Myc/Max [2]): 23.8 µM
IC50 (Daudi): 11.1 µM
SMILES: CC(C)COc1nc(C(=O)O)ccc1NC(=O)c1ccc([N+](=O)[O-])c(OCC(C)C)n1
IC50 [3]: 30.3 µM

IC50 (c-Myc/Max [2]): 43 µM
IC50 (Daudi): 25.6 µM
SMILES: CC(C)COc1cc(C(=O)O)ccc1NC(=O)c1ccc([N+](=O)[O-])c(OCc2ccccc2)c1

Activity (c-Myc/Max [1]): 0%
IC50 (c-Myc/Max [2]): 43.8 µM
IC50 (Daudi): 11.2 µM
SMILES: CC(C)COc1cc(C(=O)O)ccc1NC(=O)c1ccc([N+](=O)[O-])c(OCC(C)C)n1
IC50 [3]: 21.5 µM

Activity (c-Myc/Max [1]): 96%
SMILES: CC(C)COc1cc(NC(=O)c2ccc([N+](=O)[O-])cc2OCC(C)C)ccc1C(=O)O

From ChEMBL document CHEMBL3425495, “Perturbation of the c-Myc-Max protein-protein interaction via synthetic α-helix mimetics” (J Med Chem, 2015)
